How the values were obtained:
HCT-116 = experiment: Cytotoxicity against human HCT116 cells after 48 hrs by SRB assay; format: functional; conditions: HCT-116, 48 h
Outline: (§1)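 Run at NCI: cell lines exposed 48 h to a range of concentrations, with untreated controls under identical conditions. Growth measured by sulforhodamine B staining with colorimetric read-out. Percent growth computed from test, time-zero and control absorbances. GI50, TGI and LC50 read from PG versus log10 molar concentration as the concentrations giving PG = 50, 0 and -50.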

SF-295 = experiment: Cytotoxicity against human SF295 cells after 48 hrs by SRB assay; format: functional; conditions: SF-295, 48 h; outline: as §1
SF-539 = experiment: Cytotoxicity against human SF539 cells after 48 hrs by SRB assay; format: functional; conditions: SF-539, 48 h; outline: as §1
UACC-62 = experiment: Cytotoxicity against human UACC62 cells after 48 hrs by SRB assay; format: functional; conditions: UACC-62, 48 h; outline: as §1
IGROV-1 = experiment: Cytotoxicity against human IGROV1 cells after 48 hrs by SRB assay; format: functional; conditions: IGROV-1, 48 h; outline: as §1
OVCAR-3 = experiment: Cytotoxicity against human OVCAR-3 cells after 48 hrs by SRB assay; format: functional; conditions: OVCAR-3, 48 h; outline: as §1
SK-OV-3 = experiment: Cytotoxicity against human SKOV3 cells after 48 hrs by SRB assay; format: functional; conditions: SK-OV-3, 48 h; outline: as §1
CAKI-1 = experiment: Cytotoxicity against human CAKI1 cells after 48 hrs by SRB assay; format: functional; conditions: CAKI-1, 48 h; outline: as §1
MCF7 = experiment: Cytotoxicity against human MCF7 cells after 48 hrs by SRB assay; format: functional; conditions: MCF7, 48 h; outline: as §1
MDA-N = experiment: Cytotoxicity against human MDA-N cells after 48 hrs by SRB assay; format: functional; outline: as §1
SK-MEL-28 = experiment: Cytotoxicity against human SK-MEL-28 cells after 48 hrs by SRB assay; format: functional; conditions: SK-MEL-28, 48 h; outline: as §1
SNB-75 = experiment: Cytotoxicity against human SNB75 cells after 48 hrs by SRB assay; format: functional; conditions: SNB-75, 48 h; outline: as §1
Escherichia coli = experiment: Induction of plasmid pBR322 DNA cleavage assessed as concentration required to cleave 50% of DNA after 24 hrs by gel electrophoresis
Outline: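 Supercoiled pBR322 (90% form I) diluted to 50 µg/mL (75 µM/bp) in pH 7.5 Tris 40 mM/EDTA 4 mM. Incubated 24 h at 37 °C, then run on agarose gel with ethidium bromide and viewed at 302 nm. Form I versus II+III quantified by densitometry after subtracting form II present in the control.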

RPMI-8226 = experiment: Cytotoxicity against human RPMI8226 cells after 48 hrs by SRB assay; format: functional; conditions: RPMI-8226, 48 h; outline: as §1
A549 = experiment: Cytotoxicity against human A549 cells after 48 hrs by SRB assay; format: functional; conditions: A549, 48 h; outline: as §1
HOP-62 = experiment: Cytotoxicity against human HOP62 cells after 48 hrs by SRB assay; format: functional; conditions: HOP-62, 48 h; outline: as §1
NCI-H226 = experiment: Cytotoxicity against human NCI-H226 cells after 48 hrs by SRB assay; format: functional; conditions: NCI-H226, 48 h; outline: as §1
NCI-H23 = experiment: Cytotoxicity against human NCI-H23 cells after 48 hrs by SRB assay; format: functional; conditions: NCI-H23, 48 h, read-out: Log LC50 (the source's name) (converted)
Outline: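 Run at NCI: cells exposed 48 h to a range of concentrations, with untreated controls under identical conditions. Growth measured by sulforhodamine B staining with colorimetric read-out. Percent growth (PG) calculated from absorbance at 48 h with drug, at time zero, and at 48 h without drug. Log molar concentration plotted against PG; GI50 at PG = 50, TGI at PG = 0, LC50 at PG = −50.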

NCI-H322M = experiment: Cytotoxicity against human NCI-H322M cells after 48 hrs by SRB assay; format: functional; outline: as §1
[1] = read-out: Log LC50 (the source's name) (converted)

SMILES: CC(=O)O[C@@H]1C#C/C=C\C#CC[C@H]2C(=O)N(C(=O)OC(C)(C)C)[C@H]12
- GI50 (HCT-116): 25.7 µM
- CC50 (HCT-116; [1]): > 100 µM
- TGI (HCT-116; read-out: Log TGI (converted)): > 100 µM
- GI50 (SF-295): 30.9 µM
- CC50 (SF-295; [1]): > 100 µM
- TGI (SF-295; read-out: Log TGI (converted)): > 100 µM
- GI50 (SF-539): 0.724 µM
- CC50 (SF-539; [1]): 25.7 µM
- TGI (SF-539; read-out: Log TGI (converted)): 5.37 µM
- GI50 (UACC-62): 21.4 µM
- CC50 (UACC-62; [1]): > 100 µM
- TGI (UACC-62; read-out: Log TGI (converted)): > 100 µM
- GI50 (IGROV-1): 19.5 µM
- CC50 (IGROV-1; [1]): > 100 µM
- TGI (IGROV-1; read-out: Log TGI (converted)): > 100 µM
- GI50 (OVCAR-3): 61.7 µM
- CC50 (OVCAR-3; [1]): > 100 µM
- TGI (OVCAR-3; read-out: Log TGI (converted)): > 100 µM
- GI50 (SK-OV-3): 87.1 µM
- CC50 (SK-OV-3; [1]): > 100 µM
- TGI (SK-OV-3; read-out: Log TGI (converted)): > 100 µM
- GI50 (CAKI-1): 0.355 µM
- CC50 (CAKI-1; [1]): 60.3 µM
- TGI (CAKI-1; read-out: Log TGI (converted)): 6.46 µM
- GI50 (MCF7): 1.1 µM
- CC50 (MCF7; [1]): > 100 µM
- TGI (MCF7; read-out: Log TGI (converted)): > 100 µM
- GI50 (MDA-N): 87.1 µM
- CC50 (MDA-N; [1]): > 100 µM
- TGI (MDA-N; read-out: Log TGI (converted)): > 100 µM
- GI50 (SK-MEL-28): 87.1 µM
- CC50 (SK-MEL-28; [1]): > 100 µM
- TGI (SK-MEL-28; read-out: Log TGI (converted)): > 100 µM
- GI50 (SNB-75): 38 µM
- CC50 (SNB-75; [1]): > 100 µM
- TGI (SNB-75; read-out: Log TGI (converted)): > 100 µM
- CS50 (Escherichia coli): 40 µM
- GI50 (RPMI-8226): 17.8 µM
- CC50 (RPMI-8226; [1]): > 100 µM
- TGI (RPMI-8226; read-out: Log TGI (converted)): > 100 µM
- GI50 (A549): 28.2 µM
- CC50 (A549; [1]): > 100 µM
- TGI (A549; read-out: Log TGI (converted)): > 100 µM
- GI50 (HOP-62): 5.01 µM
- CC50 (HOP-62; [1]): > 100 µM
- TGI (HOP-62; read-out: Log TGI (converted)): 38 µM
- GI50 (NCI-H226): 39.8 µM
- CC50 (NCI-H23): > 100 µM
- GI50 (NCI-H322M): > 100 µM
- CC50 (NCI-H322M; [1]): > 100 µM
- TGI (NCI-H322M; read-out: Log TGI (converted)): > 100 µM

Reference: ChEMBL document CHEMBL1142420, “Synthesis and DNA-cleaving activity of lactenediynes conjugated with DNA-complexing moieties” (2008)
